Results: PubChem BioAssay AID1136 (Sanford-Burnham Center for Chemical Genomics, 2008)
The whole screen tested about 200,000 compounds, of which fewer than 10 were called active.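 Rule for the calls: active = activation factor at least 2 at 20 µM; inactive = the rest.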 Only a sample is shown.

target: Alkaline phosphatase, tissue-nonspecific isozyme (Homo sapiens) (UniProt P05186); assay: TNAP activators at high phosphate acceptor level, primary screen, biochemical, luminescence, uHTS (AID 1136); conditions: purified TNAP, CDP-star luminescence, 1 M DEA, 30 min; at 20 µM; active compounds read high; 0 = EDTA background, 1 = DMSO-only activity
Sequence (P05186 whole entry, looked up): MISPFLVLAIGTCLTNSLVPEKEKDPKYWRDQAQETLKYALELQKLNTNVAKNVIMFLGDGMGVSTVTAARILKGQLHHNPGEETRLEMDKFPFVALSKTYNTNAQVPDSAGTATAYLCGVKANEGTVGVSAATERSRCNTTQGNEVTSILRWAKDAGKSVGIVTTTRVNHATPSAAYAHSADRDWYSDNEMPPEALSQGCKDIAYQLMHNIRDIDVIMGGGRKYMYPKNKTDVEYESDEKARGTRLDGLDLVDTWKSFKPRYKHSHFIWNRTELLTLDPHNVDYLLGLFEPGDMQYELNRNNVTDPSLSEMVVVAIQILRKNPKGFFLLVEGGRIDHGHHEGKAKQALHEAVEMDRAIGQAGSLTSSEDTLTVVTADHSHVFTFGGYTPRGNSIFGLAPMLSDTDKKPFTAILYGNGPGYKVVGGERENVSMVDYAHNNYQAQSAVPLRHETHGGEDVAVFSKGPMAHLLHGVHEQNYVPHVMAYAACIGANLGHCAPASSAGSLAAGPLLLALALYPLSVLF
Summary of the method: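 Control set: EDTA negative control, DMSO positive control / Assay system: human TNAP / Quantity: TNAP 1/800 final / Evaluation: TNAP activation factor scaled between EDTA and DMSO control wells / Measured by: luminescent substrate turnover signal / Compound dosing: one dose, 20 µM / Times: 30 min enzyme reaction at room temperature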

Activation factor, inactive:
CCOC(=O)c1ccccc1NC(=O)CSc1nc2ccccc2c(=O)[nH]1 1, Cc1ccc(CN2CCC(N3CCC(C(=O)NCC4CCCO4)CC3)CC2)o1 (stereo unspecified) 1, CCCCN1C(=O)c2ccc(C(=O)Nc3ccc(S(=O)(=O)N(C)C)cc3)cc2C1=O 1, O=C(/C=C/c1ccc([N+](=O)[O-])cc1)NCCSCc1ccco1 1, O=C(Cc1c(F)cccc1Cl)Nc1ccc(-n2cnnn2)cc1 1, Cc1ccc(NS(=O)(=O)c2ccc(C)c(NC(=O)COc3ccc4ccccc4c3)c2)c(C)c1 1, CCN(c1ccc(NC(=O)COC(=O)CCc2nc3ccccc3n2-c2ccccc2)cc1)C(C)C 1, C=CCc1ccc(OCC(O)CN2CCN(Cc3ccccc3)CC2)c(OC)c1 (stereo unspecified) 1, O=C(C1=C[C@H](c2coc3ccccc3c2=O)C[C@H](OCc2ccc(CO)cc2)O1)N1CCN(Cc2ccccc2)CC1 1, COc1ccc(C)cc1NC(=O)NCc1ccccn1 1, Cn1ncc(N2CCN(S(=O)(=O)c3ccc(Br)cc3)CC2)c(Cl)c1=O 1.1, CCOC(=O)C1=NOC(Cn2cc(C(C)=O)c(=O)[nH]c2=O)C1 (stereo unspecified) 1, CC(NC(=O)c1cccc2ccccc12)c1ccc2c(c1)CCCC2 (stereo unspecified) 1, COC(=O)c1cc(NC(=O)Cc2ccccc2[N+](=O)[O-])ccc1Cl 1, O=C1OC(/C=C/c2ccccc2)=NC/1=C/c1ccco1 1, N=C1C(c2nc3ccccc3[nH]2)=C(O)CN1NC(=O)c1c[nH]c2ccccc12 1.1, CCN(CC)CCCNC(=O)c1ccc2c(=O)n(Cc3ccc4c(c3)OCO4)c(=S)[nH]c2c1 1, Cc1cc(/C=C2/NC(=O)NC2=O)c(C)n1-c1cccnc1 1.1, O=C(NNC(=S)NCc1ccco1)C(c1ccccc1)c1ccccc1 1, Cc1ccc(C)c2[nH]c(=O)c(CCNC(=O)c3cccs3)cc12 1, CCN(CC)C(=O)Oc1ccc(OC(=O)N(CC)CC)cc1 1.1
